The text below walks through data of ChEMBL document CHEMBL2440040, “Synthesis of 4″-O-desosaminyl clarithromycin derivatives and their anti-bacterial activities” (2013).

Holding throughout (assay type): functional
Assay [1] concerns Streptococcus pyogenes. As to the kind of experiment: Antibacterial activity against erythromycin-resistant Streptococcus pyogenes 11-2 by broth microdilution method. In general terms: In broth dilution the organism is exposed to a series of concentrations in liquid medium.
Assay [2] concerns Streptococcus pneumoniae. The experiment in a line: Antibacterial activity against erythromycin-sensitive Streptococcus pneumoniae 12-1 by broth microdilution method. A digest of the protocol: (§1)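 Strains obtained from the Institute of Medicinal Biotechnology, Academy of Medical Sciences & Peking Union Medical College. MIC determined in vitro by broth microdilution following NCCLS recommendations.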

Assay [3] concerns Staphylococcus epidermidis. As to the kind of experiment: Antibacterial activity against methicillin-resistant Staphylococcus epidermidis 12-4 by broth microdilution method.
Assay [4] has as its system Staphylococcus aureus. The experiment in a line: Antibacterial activity against methicillin-sensitive Staphylococcus aureus 12-32 by broth microdilution method. A digest of the protocol: as §1
Assay [5] relates to Streptococcus pneumoniae. The experiment in a line: Antibacterial activity against erythromycin-resistant Streptococcus pneumoniae 12-6 by broth microdilution method.
The test system of assay [6] is Staphylococcus epidermidis. The experiment in a line: Antibacterial activity against methicillin-resistant Staphylococcus epidermidis 12-11 by broth microdilution method.
The subject of assay [7] is Streptococcus pneumoniae. As to the kind of experiment: Antibacterial activity against erythromycin-resistant Streptococcus pneumoniae 12-5 by broth microdilution method.
For assay [8], the system named is Streptococcus pyogenes. As to the kind of experiment: Antibacterial activity against erythromycin-sensitive Streptococcus pyogenes ATCC 19625 by broth microdilution method. In outline:
as §1

Assay [9] deals with Streptococcus pneumoniae. As to the kind of experiment: Antibacterial activity against erythromycin-sensitive Streptococcus pneumoniae 12-4 by broth microdilution method.
Assay [10] has as its system Staphylococcus epidermidis. As to the kind of experiment: Antibacterial activity against methicillin-sensitive Staphylococcus epidermidis ATCC 12228 by broth microdilution method. In outline: as §1
In assay [11] the test system is Staphylococcus aureus. The experiment in a line: Antibacterial activity against methicillin-resistant Staphylococcus aureus 12-31 by broth microdilution method.
In assay [12] the test system is Staphylococcus aureus. As to the kind of experiment: Antibacterial activity against methicillin-sensitive Staphylococcus aureus ATCC 29213 by broth microdilution method. In outline:
as §1

Assay [13] concerns Staphylococcus epidermidis. The experiment in a line: Antibacterial activity against methicillin-sensitive Staphylococcus epidermidis 11-20 by broth microdilution method. In outline: as §1
Assay [14] concerns Streptococcus pneumoniae. As to the kind of experiment: Antibacterial activity against erythromycin-sensitive Streptococcus pneumoniae 12-14 by broth microdilution method. A digest of the protocol:
as §1

For assay [15], the system named is Staphylococcus epidermidis. The experiment in a line: Antibacterial activity against methicillin-sensitive Staphylococcus epidermidis 12-5 by broth microdilution method. In outline: as §1
The subject of assay [16] is Streptococcus pneumoniae. The experiment in a line: Antibacterial activity against erythromycin-sensitive Streptococcus pneumoniae 12-10 by broth microdilution method. A digest of the protocol: as §1
Assay [17] relates to Streptococcus pneumoniae. The experiment in a line: Antibacterial activity against erythromycin-sensitive Streptococcus pneumoniae 12-8 by broth microdilution method. A digest of the protocol: as §1

Values after ≈ are worked out from the molar mass of the structure shown.

On to `CC[C@H]1OC(=O)[C@H](C)[C@@H](O[C@H]2C[C@@](C)(OC)[C@@H](O[C@@H]3O[C@H](C)[C@@H](OCc4ccccc4)[C@H](N(C)C)[C@H]3O)[C@H](C)O2)[C@H](C)[C@@H](O[C@@H]2O[C@H](C)C[C@H](N(C)C)[C@H]2O)[C@@](C)(OC)C[C@@H](C)C(=O)[C@H](C)[C@H]2OC(=O)O[C@@]21C`, for which the MIC in assay [1] was > 32 µg/mL; in assay [2], 2 µg/mL (≈ 1.93 µM); in [3], > 32 µg/mL; in assay [4] it was 16 µg/mL (≈ 15.4 µM); in [5] it was 32 µg/mL (≈ 30.8 µM); in assay [6], 16 µg/mL (≈ 15.4 µM). Besides, the MIC in assay [7] was 32 µg/mL (≈ 30.8 µM); in [8], 2 µg/mL (≈ 1.93 µM); in assay [9] it was 32 µg/mL (≈ 30.8 µM); in assay [10], > 32 µg/mL; in assay [11] it was > 32 µg/mL; in [12] it was 16 µg/mL (≈ 15.4 µM). Moreover, the MIC turned out to be 16 µg/mL (≈ 15.4 µM) in [13]; 4 µg/mL (≈ 3.86 µM) in assay [14]; 16 µg/mL (≈ 15.4 µM) in [15]; 1 µg/mL (≈ 0.964 µM) in assay [16]; 2 µg/mL (≈ 1.93 µM) in assay [17].
As to `CC[C@H]1OC(=O)[C@H](C)[C@@H](O[C@H]2C[C@@](C)(OC)[C@@H](O[C@@H]3O[C@H](C)[C@@H](O)[C@H](N(C)C)[C@H]3O)[C@H](C)O2)[C@H](C)[C@@H](O[C@@H]2O[C@H](C)C[C@H](N(C)C)[C@H]2O)[C@@](C)(OC)C[C@@H](C)C(=O)[C@H](C)[C@H]2OC(=O)O[C@@]21C`, the MIC in assay [1] was 16 µg/mL (≈ 16.9 µM); in [2] it was 2 µg/mL (≈ 2.11 µM); in assay [3], 32 µg/mL (≈ 33.8 µM); in assay [4], 32 µg/mL (≈ 33.8 µM); in assay [5], 16 µg/mL (≈ 16.9 µM); in assay [6], 16 µg/mL (≈ 16.9 µM). Also, the MIC was 16 µg/mL (≈ 16.9 µM) in assay [7]; 2 µg/mL (≈ 2.11 µM) in [8]; 4 µg/mL (≈ 4.22 µM) in [9]; 32 µg/mL (≈ 33.8 µM) in [10]; > 32 µg/mL in [11]; 16 µg/mL (≈ 16.9 µM) in assay [12]. The MIC came to 16 µg/mL (≈ 16.9 µM) in assay [13]; 2 µg/mL (≈ 2.11 µM) in assay [14]; 16 µg/mL (≈ 16.9 µM) in assay [15]; 1 µg/mL (≈ 1.06 µM) in [16]; 1 µg/mL (≈ 1.06 µM) in [17].
Turning to `CC[C@H]1OC(=O)[C@H](C)[C@@H](O[C@H]2C[C@@](C)(OC)[C@@H](O[C@@H]3O[C@H](C)[C@@H](OCc4ccccc4)[C@H](N(C)C)[C@H]3OC(=O)c3ccccc3)[C@H](C)O2)[C@H](C)[C@@H](O[C@@H]2O[C@H](C)C[C@H](N(C)C)[C@H]2O)[C@@](C)(OC)C[C@@H](C)C(=O)[C@H](C)[C@H]2OC(=O)O[C@@]21C`, the MIC in [1], in assay [2], in [3], in assay [4], in assay [5] and in assay [6] was > 32 µg/mL in each case. Moreover, the MIC in assay [7], in [8], in assay [9], in [10], in assay [11] and in assay [12] was > 32 µg/mL each time. The MIC in [13] is > 32 µg/mL; in assay [14], > 32 µg/mL; in assay [15] it was > 32 µg/mL; in [16], > 32 µg/mL; in assay [17] it was 16 µg/mL (≈ 14 µM).
`CC[C@H]1OC(=O)[C@H](C)C(=O)[C@H](C)[C@@H](O[C@@H]2O[C@H](C)C[C@H](N(C)C)[C@H]2O)[C@](C)(OC)C[C@@H](C)C(=O)[C@H](C)[C@H]2N(CCCCn3cnc(-c4cccnc4)c3)C(=O)O[C@]12C` [TELITHROMYCIN]: the MIC in assay [1] is 2 µg/mL (≈ 2.46 µM); in assay [2], ≤ 2 µg/mL; in [3], ≤ 2 µg/mL; in assay [4] it was ≤ 2 µg/mL; in assay [5], ≤ 2 µg/mL; in [6], ≤ 2 µg/mL. Also, the MIC in assay [7] was ≤ 2 µg/mL; in [8], ≤ 2 µg/mL; in [9], ≤ 2 µg/mL; in assay [10] it was ≤ 2 µg/mL; in assay [11] it was > 64 µg/mL; in assay [12] it was ≤ 2 µg/mL. For the same compound, the MIC in [13], in assay [14], in [15], in assay [16] and in assay [17] was ≤ 2 µg/mL throughout.

In general, MIC refers to the smallest concentration in the dilution series that meets the test's criterion for growth inhibition. Read a high MIC as a less susceptible organism.
